How the values were obtained:
Type in all cases: functional
SK-OV-3 = assay: Antiproliferative activity against human SKOV3 cells after 48 hrs by sulforhodamine B assay; conditions: SK-OV-3, 48 h
In short: (§1)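 Cells grown in RPMI 1640 with 5% FBS and 2 mM L-glutamine, plated at 5000–40,000 cells/well and preincubated 24 h at 37 °C, 5% CO2. Five drug concentrations (10-fold or ½-log dilutions from DMSO stocks) applied for 48 h. TCA-fixed (final 10% adherent, 16% suspension), SRB-stained, A515 read. Growth versus time-zero and control wells gave GI50, TGI, LC50.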

DU-145 = assay: Antiproliferative activity against human DU145 cells after 48 hrs by sulforhodamine B assay; conditions: DU-145, 48 h; in short: as §1
OVCAR-5 = assay: Antiproliferative activity against human OVCAR5 cells after 48 hrs by sulforhodamine B assay; conditions: OVCAR-5, 48 h; in short: as §1
OVCAR-3 = assay: Antiproliferative activity against human OVCAR3 cells after 48 hrs by sulforhodamine B assay; conditions: OVCAR-3, 48 h; in short: as §1
NCI/ADR-RES = assay: Antiproliferative activity against human NCI/ADR-RES cells after 48 hrs by sulforhodamine B assay; in short: as §1
NCI-H322M = assay: Antiproliferative activity against human NCI-H322M cells after 48 hrs by sulforhodamine B assay; in short: as §1
[1] = Antiproliferative activity against human EKVX cells after 48 hrs by sulforhodamine B assay; in short: as §1
UACC-62 = assay: Antiproliferative activity against human UACC62 cells after 48 hrs by sulforhodamine B assay; conditions: UACC-62, 48 h
In short: (§2)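 Cells in RPMI 1640 with 5% FBS and 2 mM L-glutamine were seeded at 5000–40,000/well according to doubling time and preincubated 24 h at 37 °C in 5% CO2. Time-zero plates were TCA-fixed when drug was added. Five 10-fold or ½-log dilutions from DMSO stocks were added for 48 h. After SRB staining, A515 was read and GI50 derived from [(Ti−Tz)/(C−Tz)]×100 = 50.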

MDA-MB-435 = assay: Antiproliferative activity against human MDA-MB-435 cells after 48 hrs by sulforhodamine B assay; conditions: MDA-MB-435, 48 h; in short: as §1
LOX IMVI = assay: Antiproliferative activity against human LOXIMVI cells after 48 hrs by sulforhodamine B assay; in short: as §1
K562 = assay: Antiproliferative activity against human K562 cells after 48 hrs by sulforhodamine B assay; conditions: K562, 48 h; in short: as §1
MOLT-4 = assay: Antiproliferative activity against human MOLT4 cells after 48 hrs by sulforhodamine B assay; conditions: MOLT-4, 48 h; in short: as §1
HL-60 = assay: Antiproliferative activity against human HL60 (TB) cells after 48 hrs by sulforhodamine B assay; conditions: HL-60, 48 h
In short: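 NCI 60-cell panel protocol: cells in RPMI 1640 with 5% FBS and 2 mM L-glutamine, plated 24 h at 37 °C/5% CO2 before dosing. Compounds dissolved in DMSO and tested at five concentrations (10-fold or ½ log serial dilutions) for 48 h. Suspension cells fixed with 80% TCA (final 16%), SRB stained, absorbance at 515 nm. GI50 derived from time-zero-corrected growth.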

SW-620 = assay: Antiproliferative activity against human SW620 cells after 48 hrs by sulforhodamine B assay; conditions: SW-620, 48 h; in short: as §2
HCT-116 = assay: Antiproliferative activity against human HCT116 cells after 48 hrs by sulforhodamine B assay; conditions: HCT-116, 48 h; in short: as §1
U-251 = assay: Antiproliferative activity against human U251 cells after 48 hrs by sulforhodamine B assay; conditions: U-251, 48 h; in short: as §2
COLO 205 = assay: Antiproliferative activity against human COLO205 cells after 48 hrs by sulforhodamine B assay; conditions: COLO 205, 48 h; in short: as §1
SF-539 = assay: Antiproliferative activity against human SF539 cells after 48 hrs by sulforhodamine B assay; conditions: SF-539, 48 h; in short: as §1
SNB-19 = assay: Antiproliferative activity against human SNB19 cells after 48 hrs by sulforhodamine B assay; conditions: SNB-19, 48 h; in short: as §1
SF-295 = assay: Antiproliferative activity against human SF295 cells after 48 hrs by sulforhodamine B assay; conditions: SF-295, 48 h; in short: as §1
MDA-MB-468 = assay: Antiproliferative activity against human MDA-MB-468 cells after 48 hrs by sulforhodamine B assay; conditions: MDA-MB-468, 48 h; in short: as §1
T47D = assay: Antiproliferative activity against human T47D cells after 48 hrs by sulforhodamine B assay; in short: as §2
MDA-MB-231 = assay: Antiproliferative activity against human MDA-MB-231 cells after 48 hrs by sulforhodamine B assay; conditions: MDA-MB-231, 48 h; in short: as §1
SN12C = assay: Antiproliferative activity against human SN12C cells after 48 hrs by sulforhodamine B assay; in short: as §1
ACHN = assay: Antiproliferative activity against human ACHN cells after 48 hrs by sulforhodamine B assay; in short: as §1
A498 = assay: Antiproliferative activity against human A498 cells after 48 hrs by sulforhodamine B assay; conditions: A498, 48 h; in short: as §1
PC-3 = assay: Antiproliferative activity against human PC3 cells after 48 hrs by sulforhodamine B assay; conditions: PC-3, 48 h; in short: as §1
[2] = read-out: pLC50 (the source's name) (converted)

`CN1CCN(CCCn2c(=O)c3sc4ncccc4c3n3nnc(-c4ccccc4)c23)CC1` gave a GI50 (SK-OV-3) of 8.91 µM, an LC50 (SK-OV-3) of 28.2 µM and a TGI (SK-OV-3; read-out: pTGI (converted)) of 15.8 µM. For the same molecule, the GI50 (DU-145) was 5.89 µM, the LC50 (DU-145) was 25.1 µM and the TGI (DU-145; read-out: pTGI (converted)) was 12.3 µM. It also gave a GI50 (OVCAR-5) of 8.91 µM, an LC50 (OVCAR-5) of 32.4 µM and a TGI (OVCAR-5; read-out: pTGI (converted)) of 17 µM. It also gave a GI50 (OVCAR-3) of 2.29 µM, an LC50 (OVCAR-3) of 20.4 µM and a TGI (OVCAR-3; read-out: pTGI (converted)) of 7.59 µM. The GI50 (NCI/ADR-RES) was 7.24 µM, the LC50 (NCI/ADR-RES) was 28.2 µM and the TGI (NCI/ADR-RES; read-out: pTGI (converted)) was 14.1 µM. It also gave a GI50 (NCI-H322M) of 6.17 µM, an LC50 (NCI-H322M) of 26.9 µM and a TGI (NCI-H322M; read-out: pTGI (converted)) of 12.9 µM. For the same molecule, the GI50 [1] was 6.46 µM, the LC50 [1] was 27.5 µM and the TGI ([1]; read-out: pTGI (converted)) was 13.2 µM. For the same molecule, the GI50 (UACC-62) was 8.91 µM, the LC50 (concentration killing 50% of cells) (UACC-62) was 29.5 µM and the TGI (UACC-62; read-out: pTGI (converted)) was 16.2 µM. The GI50 (MDA-MB-435) was 1.17 µM, the LC50 (MDA-MB-435) was 13.2 µM and the TGI (MDA-MB-435; read-out: pTGI (converted)) was 3.02 µM. It also gave a GI50 (LOX IMVI) of 5.37 µM, a CC50 (LOX IMVI; [2]) of 25.1 µM and a TGI (LOX IMVI; read-out: pTGI (converted)) of 11.5 µM. For the same molecule, the GI50 (K562) was 0.871 µM, the LC50 (concentration killing 50% of cells) (K562) was 4.79 µM and the TGI (K562; read-out: pTGI (converted)) was 2.04 µM. It also gave a GI50 (MOLT-4) of 1.55 µM, an LC50 (MOLT-4) of 21.4 µM and a TGI (MOLT-4; read-out: pTGI (converted)) of 4.9 µM. For the same molecule, the GI50 (HL-60) was 0.794 µM, the CC50 (HL-60; [2]) was 3.8 µM and the TGI (HL-60; read-out: pTGI (converted)) was 1.74 µM. The GI50 (SW-620) was 5.37 µM, the LC50 (SW-620) was 24.5 µM and the TGI (SW-620; read-out: pTGI (converted)) was 11.5 µM. The GI50 (HCT-116) was 5.25 µM, the LC50 (HCT-116) was 26.3 µM and the TGI (HCT-116; read-out: pTGI (converted)) was 11.7 µM. The GI50 (U-251) was 5.25 µM, the LC50 (U-251) was 24 µM and the TGI (U-251; read-out: pTGI (converted)) was 11.2 µM. The GI50 (COLO 205) was 7.41 µM, the LC50 (COLO 205) was 28.8 µM and the TGI (COLO 205; read-out: pTGI (converted)) was 14.5 µM. The GI50 (SF-539) was 5.75 µM, the LC50 (SF-539) was 30.9 µM and the TGI (SF-539; read-out: pTGI (converted)) was 13.5 µM. The GI50 (SNB-19) was 8.32 µM, the LC50 (SNB-19) was 29.5 µM and the TGI (SNB-19; read-out: pTGI (converted)) was 15.8 µM. For the same molecule, the GI50 (SF-295) was 5.62 µM, the LC50 (SF-295) was 26.9 µM and the TGI (SF-295; read-out: pTGI (converted)) was 12.3 µM. For the same molecule, the GI50 (MDA-MB-468) was 6.92 µM, the LC50 (MDA-MB-468) was 28.2 µM and the TGI (MDA-MB-468; read-out: pTGI (converted)) was 13.8 µM. The GI50 (T47D) was 7.94 µM, the LC50 (T47D) was 31.6 µM and the TGI (T47D; read-out: pTGI (converted)) was 15.8 µM. For the same molecule, the GI50 (MDA-MB-231) was 6.92 µM, the LC50 (MDA-MB-231) was 26.9 µM and the TGI (MDA-MB-231; read-out: pTGI (converted)) was 13.5 µM. The GI50 (SN12C) was 7.24 µM, the LC50 (SN12C) was 28.2 µM and the TGI (SN12C; read-out: pTGI (converted)) was 14.1 µM. For the same molecule, the GI50 (ACHN) was 8.13 µM, the LC50 (50% lethal concentration) (ACHN) was 27.5 µM and the TGI (ACHN; read-out: pTGI (converted)) was 15.1 µM. For the same molecule, the GI50 (A498) was 0.158 µM, the LC50 (A498) was 21.9 µM and the TGI (A498; read-out: pTGI (converted)) was 9.33 µM. The GI50 (PC-3) was 6.31 µM, the LC50 (PC-3) was 28.8 µM and the TGI (PC-3; read-out: pTGI (converted)) was 13.5 µM.

Source: ChEMBL document CHEMBL2346608, “New annelated thieno[2,3-e][1,2,3]triazolo[1,5-a]pyrimidines, with potent anticancer activity, designed through VLAK protocol” (2013)
